Measurements published in ChEMBL document CHEMBL1777716, “Identification and optimisation of novel sulfonamide, selective vasopressin V1B receptor antagonists” (Bioorg Med Chem Lett, 2011).
≈ marks a conversion by molar mass, not a printed value. Calls of active or inactive are those of the source. The rule behind the calls is not given here. Non-standard residues stand in square brackets, D forms with d. Residues, ends and D or L forms follow the SMILES beside them. *: point of attachment. 2Nal = N[C@@H](Cc1ccc2ccccc2c1)C(=O)O; Mtr = COc1cc(C)c(S(=O)(=O)*)c(C)c1C; Piperidide = C1CCN(*)CC1

Key:
Vasopressin V1b receptor [1] = biological target: T1, Vasopressin V1b receptor (Homo sapiens, UniProt P47901); assay: Displacement of [3H]-AVP from human vasopressin V1B receptor expressed in CHO cells; type: cell-based
T1 sequence (P47901 whole entry): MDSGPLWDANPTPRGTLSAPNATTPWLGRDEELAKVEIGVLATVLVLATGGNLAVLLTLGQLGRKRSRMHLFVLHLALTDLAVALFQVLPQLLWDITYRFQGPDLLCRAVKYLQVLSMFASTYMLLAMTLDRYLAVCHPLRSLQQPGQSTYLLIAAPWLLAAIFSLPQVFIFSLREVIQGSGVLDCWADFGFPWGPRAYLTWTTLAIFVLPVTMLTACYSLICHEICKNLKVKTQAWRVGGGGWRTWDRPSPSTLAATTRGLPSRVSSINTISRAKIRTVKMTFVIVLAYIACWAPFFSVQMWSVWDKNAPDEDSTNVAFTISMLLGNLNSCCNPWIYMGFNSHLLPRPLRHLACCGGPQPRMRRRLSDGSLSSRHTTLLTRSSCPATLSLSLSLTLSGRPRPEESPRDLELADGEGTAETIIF
Outline: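 Whole-cell binding in CHO cells expressing human receptor, [³H]AVP tracer, increasing compound concentrations; nonspecific binding with 10 µM lysine vasopressin. Affinity (Ki) from non-linear regression of specific binding versus concentration; mean of at least 2 independent experiments run in duplicate.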

Vasopressin V1a receptor = Vasopressin V1a receptor (Homo sapiens, UniProt P37288); assay: Displacement of [3H]-AVP from human vasopressin V1A receptor expressed in CHO cell membranes
Chain of Vasopressin V1a receptor (P37288 whole entry): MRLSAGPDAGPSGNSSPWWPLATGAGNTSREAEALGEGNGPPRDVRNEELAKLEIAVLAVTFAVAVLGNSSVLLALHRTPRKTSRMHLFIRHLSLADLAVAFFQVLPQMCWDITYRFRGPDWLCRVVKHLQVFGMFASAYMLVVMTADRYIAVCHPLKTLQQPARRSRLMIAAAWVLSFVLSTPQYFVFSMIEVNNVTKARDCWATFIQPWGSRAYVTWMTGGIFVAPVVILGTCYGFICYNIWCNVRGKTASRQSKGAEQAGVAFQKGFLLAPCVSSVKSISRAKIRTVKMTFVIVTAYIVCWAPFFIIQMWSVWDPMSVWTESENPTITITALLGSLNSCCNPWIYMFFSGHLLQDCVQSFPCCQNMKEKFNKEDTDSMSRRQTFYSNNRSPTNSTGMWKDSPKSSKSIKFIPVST
Outline: (§1)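 Membranes from CHO cells expressing the human receptor incubated with [³H]AVP and increasing compound concentrations. Nonspecific binding defined with 10 µM lysine vasopressin. Specific binding plotted against compound concentration; affinity derived by non-linear regression. Mean of at least 2 independent experiments in duplicate.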

Vasopressin V2 receptor = Vasopressin V2 receptor (Homo sapiens, UniProt P30518); assay: Displacement of [3H]-AVP from human vasopressin V2 receptor expressed in CHO cell membranes; outline: as §1
Chain of Vasopressin V2 receptor (P30518 whole entry): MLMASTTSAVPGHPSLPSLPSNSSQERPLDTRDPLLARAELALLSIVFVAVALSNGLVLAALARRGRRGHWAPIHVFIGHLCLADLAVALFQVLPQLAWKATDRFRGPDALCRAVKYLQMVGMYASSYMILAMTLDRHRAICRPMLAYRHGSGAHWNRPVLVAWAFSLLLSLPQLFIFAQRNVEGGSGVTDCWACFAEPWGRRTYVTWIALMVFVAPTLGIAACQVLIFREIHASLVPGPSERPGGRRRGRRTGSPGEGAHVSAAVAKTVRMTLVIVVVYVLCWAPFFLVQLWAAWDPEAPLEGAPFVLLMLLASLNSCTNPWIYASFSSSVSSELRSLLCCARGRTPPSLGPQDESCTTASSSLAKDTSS

[2] = Solubility of the compound at pH 7.4; type: physicochemical; details: buffer
Outline: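 Kinetic solubility measured at pH 7.4, reported in mg/L.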

Oxytocin receptor = biological target: T2, Oxytocin receptor (Homo sapiens, UniProt P30559); assay: Displacement of [3H]oxytocin from human oxytocin receptor expressed in CHO cells; type: cell-based
T2 sequence (P30559 whole entry): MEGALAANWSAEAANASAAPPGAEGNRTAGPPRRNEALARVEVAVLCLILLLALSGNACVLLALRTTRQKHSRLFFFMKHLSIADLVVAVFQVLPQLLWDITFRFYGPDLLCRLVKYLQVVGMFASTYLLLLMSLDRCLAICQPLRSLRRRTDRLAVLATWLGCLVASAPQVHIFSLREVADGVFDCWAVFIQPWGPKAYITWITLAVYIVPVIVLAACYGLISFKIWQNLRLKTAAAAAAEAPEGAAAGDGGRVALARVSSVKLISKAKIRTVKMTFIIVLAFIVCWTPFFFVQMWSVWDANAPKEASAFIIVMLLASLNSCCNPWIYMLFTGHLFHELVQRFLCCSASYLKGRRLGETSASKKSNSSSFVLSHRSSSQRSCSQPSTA
Outline: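 Intact CHO cells expressing human receptor incubated with [³H]oxytocin plus increasing compound concentrations; 10 µM oxytocin defines nonspecific binding. Ki obtained by non-linear regression of specific binding against compound concentration; values averaged from at least 2 independent duplicate experiments.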

[3] = Lipophilicity, log D of the compound at pH 7.4; type: physicochemical; details: buffer
Vasopressin V1b receptor [4] = biological target: T1, Vasopressin V1b receptor; assay: Antagonist activity at human vasopressin V1B receptor expressed in CHO cells assessed as inhibition of AVP-induced calcium mobilisation by luciferase reporter gene assay; type: functional, cell-based
[5] = biological target: 5-hydroxytryptamine receptor 6 (Homo sapiens) (UniProt P50406); assay: Binding affinity to 5HT6 receptor
Chain of 5-hydroxytryptamine receptor 6 (Homo sapiens) (P50406 whole entry): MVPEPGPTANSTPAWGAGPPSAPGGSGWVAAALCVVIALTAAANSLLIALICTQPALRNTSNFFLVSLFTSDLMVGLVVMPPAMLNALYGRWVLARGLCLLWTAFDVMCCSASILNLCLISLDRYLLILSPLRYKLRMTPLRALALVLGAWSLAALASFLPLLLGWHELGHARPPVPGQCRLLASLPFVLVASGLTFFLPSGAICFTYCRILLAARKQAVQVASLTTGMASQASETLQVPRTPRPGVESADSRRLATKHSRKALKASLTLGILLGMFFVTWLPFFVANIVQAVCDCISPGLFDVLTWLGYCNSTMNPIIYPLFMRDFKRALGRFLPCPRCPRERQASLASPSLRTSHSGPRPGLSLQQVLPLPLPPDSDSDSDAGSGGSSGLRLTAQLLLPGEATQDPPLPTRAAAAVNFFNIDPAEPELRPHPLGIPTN

Structure (SMILES)	Ki (Vasopressin V1b receptor [1]) [nM]	also measured
COc1cc(C)c(S(=O)(=O)N[C@@H](Cc2ccccc2)C(=O)N[C@@H](Cc2ccccc2)C(=O)N2CCCCC2)c(C)c1C	630	
COc1ccc(S(=O)(=O)n2c(C)c(CC(=O)NCCCN3CCN(C)CC3)c3cc(F)ccc32)c(C)c1C	430	
COc1ccc(S(=O)(=O)n2c(C)c(C(=O)NCCCN3CCN(C)CC3)c3ccccc32)c(C)c1C	560	
COc1cc(C)c(S(=O)(=O)N[C@@H](Cc2ccccc2)C(=O)NCC(=O)N2CCCCC2)c(C)c1C (Mtr-Phe-Gly-Piperidide)	> 10000	
COc1ccc(S(=O)(=O)n2c(C)c(CC(=O)N(C)CCc3ccccn3)c3cc(F)ccc32)c(C)c1C	260	
COc1ccc(S(=O)(=O)n2c(C)c(C(=O)N3CCCN(C)CC3)c3ccccc32)c(C)c1C	500	
COc1cc(C)c(S(=O)(=O)N[C@@H](Cc2ccccc2)C(=O)N[C@@H](Cc2ccc3ccccc3c2)C(=O)N2CCCCC2)c(C)c1C (Mtr-Phe-[2Nal]-Piperidide)	> 10000	
COc1ccc(S(=O)(=O)N2CC(C(=O)NCCCN3CCN(C)CC3)c3ccccc32)c(C)c1C (centres undefined)	1200	Activity [5]: Active
COc1cc(C)c(S(=O)(=O)N[C@@H](Cc2ccccc2)C(=O)NC(Cc2ccc3c(N)nccc3c2)C(=O)N2CCCCC2)c(C)c1C (some centres undefined)	63	
COc1cc(C)c(S(=O)(=O)N[C@@H](Cc2ccccc2)C(=O)N[C@H](Cc2ccccc2)C(=O)N2CCCCC2)c(C)c1C	> 10000	
COc1ccc(S(=O)(=O)n2c(C)c(C(=O)N3CCCNCC3)c3cc(F)ccc32)c(C)c1C	310	

Now from value to compound, other results behind:

Ki (Vasopressin V1b receptor [1]) [nM]	Structure (SMILES)	also measured
10000	COc1cc(C)c(S(=O)(=O)N[C@@H](Cc2ccccc2)C(=O)NCCCN2CCOCC2)c(C)c1C	
3200	COc1cc(C)c(S(=O)(=O)N[C@@H](Cc2ccccc2)C(=O)N2CCCN(C)CC2)c(C)c1C	
500	COc1cc(C)c(S(=O)(=O)N[C@@H](Cc2ccccc2)C(=O)NCCN2CCN(C)CC2)c(C)c1C	
2000	COc1cc(C)c(S(=O)(=O)N[C@@H](Cc2ccccc2)C(=O)NCCCN(C)C)c(C)c1C	
190	COc1ccc2c(c1)c(C(=O)N1CCCNCC1)c(C)n2S(=O)(=O)c1ccc(OC)c(C)c1C	Ki (Vasopressin V1a receptor): > 10000 nM; Ki (Vasopressin V2 receptor): > 10000 nM; solubility [2]: 72 µg/mL (≈ 148 µM); Ki (Oxytocin receptor): > 10000 nM; logD [3]: 2; IC50 (Vasopressin V1b receptor [4]): 371 nM
180	COc1ccc2c(c1)c(CC(=O)N1CCCNCC1)c(C)n2S(=O)(=O)c1ccc(OC)c(C)c1C	Ki (Oxytocin receptor): 320 nM
2500	COc1cc(C)c(S(=O)(=O)N[C@@H](Cc2ccccc2)C(=O)NCCCN2CCC(C)CC2)c(C)c1C	
790	COc1ccc(S(=O)(=O)n2c(C)c(C(=O)N3CCCNCC3)c3cc(C)ccc32)c(C)c1C	
250	COc1cc(C)c(S(=O)(=O)N[C@@H](Cc2ccccc2)C(=O)NCCCN2CCN(C)CC2)c(C)c1C	
1000	COc1cc(C)c(S(=O)(=O)N[C@@H](Cc2ccccc2)C(=O)N(C)CCCN2CCN(C)CC2)c(C)c1C	
